What was measured:
[1] = biological target: T1, Angiotensin II receptor (Rattus norvegicus) (UniProt P29089+P25095+P35351); assay: Angiotensin II receptor agonist activity was tested in rat isolated uterus assay using [Asp1,Ile5]ANG II (human angiotensin II) as the standard; assay type: functional, tissue-based
In short: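 Uterine horns from diethylstilbestrol-primed virgin Sprague-Dawley rats (150–250 g), defatted and halved. Each half held at 1 g tension in a 3-mL bath at pH 7.0, oxygen-gassed (150 mM NaCl, 5.6 mM KCl, 0.18 mM CaCl2, 1.8 mM NaHCO3, 1.4 mM glucose). Contractions recorded isotonically. Agonism measured by matching each response to an equivalent response to human ANG II. Mean ± SEM.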

Angiotensin II receptor = biological target: T2, Angiotensin II receptor (Rattus norvegicus, UniProt P29089+P25095+P35351); assay: Angiotensin II receptor antagonist activity was tested in rat isolated uterus assay using [Asp1,Ile5]ANG II (human angiotensin II) as the standard; assay type: functional, tissue-based
T2 sequence (P29089 whole entry): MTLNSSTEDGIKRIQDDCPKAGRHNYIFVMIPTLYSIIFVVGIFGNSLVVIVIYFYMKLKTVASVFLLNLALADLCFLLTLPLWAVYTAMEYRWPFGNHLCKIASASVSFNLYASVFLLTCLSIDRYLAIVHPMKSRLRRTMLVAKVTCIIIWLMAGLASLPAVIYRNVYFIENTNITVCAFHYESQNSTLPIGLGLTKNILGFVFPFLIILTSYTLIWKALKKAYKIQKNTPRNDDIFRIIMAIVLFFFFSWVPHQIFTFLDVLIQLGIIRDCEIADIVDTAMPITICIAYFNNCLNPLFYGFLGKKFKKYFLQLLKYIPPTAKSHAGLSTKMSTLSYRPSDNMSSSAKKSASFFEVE
T2 sequence (P25095 whole entry): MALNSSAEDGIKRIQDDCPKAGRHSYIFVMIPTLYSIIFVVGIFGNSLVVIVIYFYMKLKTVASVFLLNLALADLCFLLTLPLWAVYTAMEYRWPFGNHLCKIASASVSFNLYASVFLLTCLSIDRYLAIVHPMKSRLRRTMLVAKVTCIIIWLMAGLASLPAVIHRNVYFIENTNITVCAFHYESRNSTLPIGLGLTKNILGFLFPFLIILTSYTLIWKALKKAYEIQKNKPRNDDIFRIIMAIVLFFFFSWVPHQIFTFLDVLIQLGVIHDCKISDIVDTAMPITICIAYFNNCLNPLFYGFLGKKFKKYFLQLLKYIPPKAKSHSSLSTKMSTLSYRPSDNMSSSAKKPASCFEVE
T2 sequence (P35351 whole entry): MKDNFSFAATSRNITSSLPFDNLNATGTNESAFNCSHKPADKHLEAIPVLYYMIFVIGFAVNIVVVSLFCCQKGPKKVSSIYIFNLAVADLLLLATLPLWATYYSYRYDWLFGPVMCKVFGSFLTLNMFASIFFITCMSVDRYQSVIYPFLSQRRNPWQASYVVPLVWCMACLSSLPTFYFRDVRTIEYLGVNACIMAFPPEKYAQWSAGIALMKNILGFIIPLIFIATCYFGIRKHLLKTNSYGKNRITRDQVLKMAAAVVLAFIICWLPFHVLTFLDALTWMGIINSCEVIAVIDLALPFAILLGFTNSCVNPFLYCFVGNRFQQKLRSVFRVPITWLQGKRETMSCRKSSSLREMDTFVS
In short: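 Defatted, halved uterine horns from diethylstilbestrol-primed virgin Sprague-Dawley rats (150–250 g), at 1 g tension in a 3-mL bath at pH 7.0, oxygen-gassed (150 mM NaCl, 5.6 mM KCl, 0.18 mM CaCl2, 1.8 mM NaHCO3, 1.4 mM glucose). Isotonic recording of contraction. pA2 is the negative log of the antagonist concentration that cuts the response to an EC50 dose of human ANG II down to the response to half the EC50 dose. Mean ± SEM.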

[2] = biological target: T1, Angiotensin II receptor (Rattus norvegicus); assay: Compound was evaluated for the antagonistic activity against rat Angiotensin II receptor by using isometric bioassay system; assay type: functional

| SMILES | Activity [1] | pA2 (Angiotensin II receptor) | Activity [2] |
| --- | --- | --- | --- |
| CC[C@H](C)[C@H](NC(=O)C1CCCN1C(=O)[C@H](Cc1c[nH]cn1)NC(=O)[C@@H](NC(=O)[C@H](Cc1ccc(O)cc1)NC(=O)[C@@H](NC(=O)[C@H](CCCN=C(N)N)NC(=O)CNC)C(C)C)[C@@H](C)CC)C(=O)O (single isomer, unassigned) | < 0.1% |  |  |
| CC[C@H](C)[C@H](NC(=O)[C@@H](NC(=O)[C@H](CCCN=C(N)N)NC(=O)CNC)C(C)C)C(=O)N[C@H](C(=O)N[C@@H](Cc1c[nH]cn1)C(=O)N1CCC[C@@H]1C(=O)N[C@@H](Cc1ccccc1)C(=O)O)[C@@H](C)CC | 0.2% |  |  |
| CC[C@H](C)[C@H](NC(=O)[C@@H](NC(=O)[C@@H](NC(=O)[C@H](CCCN=C(N)N)NC(=O)CNC)C(C)C)[C@H](C)O)C(=O)N[C@@H](Cc1c[nH]cn1)C(=O)N1CCC[C@@H]1C(=O)N[C@@H](Cc1ccccc1)C(=O)O | 2% |  |  |
| CC[C@H](C)[C@H](NC(=O)[C@@H](NC(=O)[C@@H](NC(=O)[C@H](CCCN=C(N)N)NC(=O)CNC)C(C)C)[C@@H](C)O)C(=O)N[C@@H](Cc1c[nH]cn1)C(=O)N1CCC[C@H]1C(=O)N[C@@H](Cc1ccccc1)C(=O)O |  | < 6 |  |
| CC[C@H](C)[C@H](NC(=O)[C@@H](NC(=O)[C@H](CCCN=C(N)N)NC(=O)CNC)C(C)C)C(=O)N[C@H](C(=O)N[C@@H](Cc1c[nH]cn1)C(=O)N1CCC[C@H]1C(=O)N[C@@H](Cc1ccccc1)C(=O)O)[C@@H](C)CC |  | < 6 |  |
| CC[C@H](C)[C@H](NC(=O)[C@@H]1C[C@@H](O)CN1C(=O)[C@@H](NC(=O)[C@H](CCCN=C(N)N)NC(=O)CNC)C(C)C)C(=O)N[C@@H](Cc1c[nH]cn1)C(=O)N1CCC[C@H]1C(=O)N[C@@H](Cc1ccccc1)C(=O)O |  | < 5 |  |
| CC[C@H](C)[C@H](NC(=O)[C@H]1CCCN1C(=O)[C@H](Cc1c[nH]cn1)NC(=O)[C@@H](NC(=O)[C@@H](Cc1ccc(O)cc1)NC(=O)[C@@H](NC(=O)[C@H](CCCN=C(N)N)NC(=O)CNC)C(C)C)[C@@H](C)CC)C(=O)O | < 0.1% |  |  |
| CC[C@H](C)[C@H](NC(=O)[C@H]1CCCN1C(=O)[C@H](Cc1c[nH]cn1)NC(=O)[C@@H](NC(=O)[C@@H](Cc1ccccc1)NC(=O)[C@@H](NC(=O)[C@H](CCCN=C(N)N)NC(=O)CNC)C(C)C)[C@@H](C)CC)C(=O)O | < 0.1% | < 5 |  |
| CC[C@H](C)[C@H](NC(=O)[C@@H]1C[C@@H](O)CN1C(=O)[C@@H](NC(=O)[C@H](CCCN=C(N)N)NC(=O)CNC)C(C)C)C(=O)N[C@@H](Cc1c[nH]cn1)C(=O)N1CCC[C@@H]1C(=O)N[C@@H](Cc1ccccc1)C(=O)O | < 0.1% |  |  |

The remaining lines, values ahead:

| Activity [1] | pA2 (Angiotensin II receptor) | Activity [2] | SMILES |
| --- | --- | --- | --- |
| < 0.1% |  |  | CC[C@H](C)[C@H](NC(=O)[C@H](Cc1ccc(OC)cc1)NC(=O)[C@@H](NC(=O)[C@H](CCCN=C(N)N)NC(=O)[C@H](C)N)C(C)C)C(=O)N[C@@H](Cc1c[nH]cn1)C(=O)N1CCC[C@@H]1C(=O)N[C@@H](Cc1ccccc1)C(=O)O |
|  | < 6 |  | CC[C@H](C)[C@H](NC(=O)[C@H](Cc1ccc(OC)cc1)NC(=O)[C@@H](NC(=O)[C@H](CCCN=C(N)N)NC(=O)[C@@H]1CCCN1)C(C)C)C(=O)N[C@@H](Cc1c[nH]cn1)C(=O)N1CCC[C@H]1C(=O)N[C@@H](Cc1ccccc1)C(=O)O |
| 2% |  |  | CC[C@H](C)[C@H](NC(=O)[C@@H](Cc1ccc(O)cc1)NC(=O)[C@@H](NC(=O)[C@H](CCCN=C(N)N)NC(=O)CNC)C(C)C)C(=O)N[C@@H](Cc1c[nH]cn1)C(=O)N1CCC[C@@H]1C(=O)N[C@@H](Cc1ccccc1)C(=O)O |
|  | < 6.5 |  | CC[C@H](C)[C@H](NC(=O)[C@@H](Cc1ccc(O)cc1)NC(=O)[C@@H](NC(=O)[C@H](CCCN=C(N)N)NC(=O)CNC)C(C)C)C(=O)N[C@@H](Cc1c[nH]cn1)C(=O)N1CCC[C@H]1C(=O)N[C@@H](Cc1ccccc1)C(=O)O |
| < 0.1% | < 5.5 |  | CC[C@H](C)[C@H](NC(=O)[C@@H](Cc1ccccc1)NC(=O)[C@@H](NC(=O)[C@H](CCCN=C(N)N)NC(=O)CNC)C(C)C)C(=O)N[C@@H](Cc1c[nH]cn1)C(=O)N1CCC[C@@H]1C(=O)N[C@@H](Cc1ccccc1)C(=O)O |
| < 0.1% | 7.5 | 8.1 | CC[C@H](C)[C@H](NC(=O)[C@H](Cc1ccc(OC)cc1)NC(=O)[C@@H](NC(=O)[C@H](CCCN=C(N)N)NC(=O)CNC)C(C)C)C(=O)N[C@@H](Cc1c[nH]cn1)C(=O)N1CCC[C@H]1C(=O)N[C@@H](Cc1ccccc1)C(=O)O |
| 0.2% | < 6 |  | CCOc1ccc(C[C@H](NC(=O)[C@@H](NC(=O)[C@H](CCCN=C(N)N)NC(=O)CNC)C(C)C)C(=O)N[C@H](C(=O)N[C@@H](Cc2c[nH]cn2)C(=O)N2CCC[C@H]2C(=O)N[C@@H](Cc2ccccc2)C(=O)O)[C@@H](C)CC)cc1 |
|  | < 6 |  | CC[C@H](C)[C@H](NC(=O)[C@H](Cc1ccc(OC)cc1)NC(=O)[C@@H](NC(=O)[C@H](CCCN=C(N)N)NC(=O)[C@H](C)N)C(C)C)C(=O)N[C@@H](Cc1c[nH]cn1)C(=O)N1CCC[C@H]1C(=O)N[C@@H](Cc1ccccc1)C(=O)O |
| 22% | 7.9 |  | CC[C@H](C)[C@H](NC(=O)[C@H](Cc1ccccc1)NC(=O)[C@@H](NC(=O)[C@H](CCCN=C(N)N)NC(=O)CNC)C(C)C)C(=O)N[C@@H](Cc1c[nH]cn1)C(=O)N1CCC[C@H]1C(=O)N[C@@H](Cc1ccccc1)C(=O)O |
| 0.3% |  |  | CC[C@H](C)[C@H](NC(=O)[C@H](Cc1ccc(OC)cc1)NC(=O)[C@@H](NC(=O)[C@H](CCCN=C(N)N)NC(=O)[C@@H]1CCCN1)C(C)C)C(=O)N[C@@H](Cc1c[nH]cn1)C(=O)N1CCC[C@@H]1C(=O)N[C@@H](Cc1ccccc1)C(=O)O |
| < 0.1% | 6.7 |  | CC[C@H](C)[C@H](NC(=O)[C@@H]1CCCN1C(=O)[C@H](Cc1c[nH]cn1)NC(=O)[C@@H](NC(=O)[C@H](Cc1ccccc1)NC(=O)[C@@H](NC(=O)[C@H](CCCN=C(N)N)NC(=O)CNC)C(C)C)[C@@H](C)CC)C(=O)O |
| < 0.1% | 6.6 |  | CC[C@H](C)[C@H](NC(=O)[C@@H]1CCCN1C(=O)[C@H](Cc1c[nH]cn1)NC(=O)[C@@H](NC(=O)[C@H](Cc1ccc(OC)cc1)NC(=O)[C@@H](NC(=O)[C@H](CCCN=C(N)N)NC(=O)CNC)C(C)C)[C@@H](C)CC)C(=O)O |
